From ChEMBL document CHEMBL1133803, “Design and synthesis of irreversible depsipeptidyl human rhinovirus 3C protease inhibitors” (Bioorg Med Chem Lett, 2001)

What was measured:
HeLa [1] = assay: Anti viral activity against human rhinovirus (HRV) in H1HeLa cells; type: functional, cell-based
Human rhinovirus sp. = assay: Enzyme inhibition against Human Rhinovirus 3C protease was determined; type: functional
HeLa [2] = assay: Cytotoxicity against uninfected H1HeLa cells; type: functional; conditions: Homo sapiens
[3] = Metabolism after 30 min of incubation with human liver microsomes in the absence of cofactor […] (2.0 mM) at a concentration of 25 uM; type: ADME; conditions: read-out: Metabolism
Procedure, shortened: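 Compound incubated for 30 min with human liver microsomes (1.0 mg/mL), with or without NADPH. An aliquot was precipitated with acetonitrile, then analysed by reverse-phase HPLC at rt using a gradient of CH3CN/CH3OH/0.01% TFA (pH 3.5 adjusted with NEt3), from 5:20:75 to 60:20:20 over 20 min, held 10 min, 1.0 mL/min. Result expressed as % metabolism.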

[4] = Metabolism after 30 min of incubation with human liver microsomes in the presence of cofactor […] (2.0 mM) at a concentration of 25 uM; type: ADME; conditions: read-out: Metabolism

Row | Structure (SMILES) | EC50 (HeLa [1]) [nM] | metabolised at 0.5 h, 25 µM [3] [%] | metabolised at 0.5 h, 25 µM [4] [%] | K obs / 1 (Human rhinovirus sp.) [M⁻¹ s⁻¹] | CC50 (HeLa [2]) [nM]
1 | CCOC(=O)/C=C/[C@H](CCC(N)=O)NC(=O)[C@@H](CC(=O)[C@@H](NC(=O)c1cc(C)on1)C(C)C)Cc1ccc(F)cc1 | 100 | – | – | 240000 | > 100000
2 | CCOC(=O)/C=C/[C@H](CCC(N)=O)NC(=O)[C@H](Cc1ccc(F)cc1)NC(=O)[C@@H](NC(=O)SC1CCCC1)C(C)C | 190 | – | – | 59900 | > 100000
3 | CCOC(=O)/C=C/[C@H](CCC(N)=O)NC(=O)[C@H](Cc1ccc(F)cc1)OC(=O)[C@@H](NC(=O)SC1CCCC1)C(C)C | 1000 | – | – | 99800 | > 10000
4 | CCOC(=O)/C=C/[C@H](CCC(N)=O)NC(=O)[C@H](Cc1ccc(F)cc1)NC(=O)[C@@H](NC(=O)c1cc(C)on1)C(C)C | 420 | – | – | 248000 | > 100000
5 | CCOC(=O)/C=C/[C@H](CCC(N)=O)NC(=O)[C@H](Cc1ccc(F)cc1)OC(=O)[C@@H](NC(=O)c1cc(C)on1)C(C)C | 100 | – | – | 68400 | > 10000

These reach a lower EC50 (HeLa [1]). Values come first.

Row | EC50 (HeLa [1]) [nM] | metabolised at 0.5 h, 25 µM [3] [%] | metabolised at 0.5 h, 25 µM [4] [%] | Structure (SMILES) | K obs / 1 (Human rhinovirus sp.) [M⁻¹ s⁻¹] | CC50 (HeLa [2]) [nM]
6 | 20 | – | – | CCOC(=O)/C=C/[C@H](CCC(N)=O)NC(=O)[C@@H](CC(=O)[C@@H](NC(=O)SC1CCCC1)C(C)C)Cc1ccc(F)cc1 | 293000 | > 100000
7 | 10 | 7 | 22 | CCOC(=O)/C=C/[C@H](C[C@@H]1CCNC1=O)NC(=O)[C@H](Cc1ccc(F)cc1)NC(=O)[C@@H](NC(=O)c1cc(C)on1)C(C)C | 1500000 | > 100000
8 | 7 | 44 | 67 | CCOC(=O)/C=C/[C@H](C[C@@H]1CCNC1=O)NC(=O)[C@H](Cc1ccc(F)cc1)OC(=O)[C@@H](NC(=O)c1cc(C)on1)C(C)C | 270000 | > 100000
9 | 5 | 27 | 50 | CCOC(=O)/C=C/[C@H](C[C@@H]1CCNC1=O)NC(=O)[C@@H](CC(=O)[C@@H](NC(=O)c1cc(C)on1)C(C)C)Cc1ccc(F)cc1 [RUPINTRIVIR] | 1090000 | > 100000
